Reference: ChEMBL document CHEMBL1123946, “Cholecystokinin antagonists. Synthesis and biological evaluation of 4-substituted 4H-[1,2,4]triazolo[4,3-a][1,4]benzodiazepines” (J Med Chem, 1988)

Tests used:
[1] = Displacement of [125I]CCK from Cholecystokinin receptor of guinea pig brain; design: species or system Cavia porcellus
How it was run: (§1)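 Membrane binding: [125I]-CCK-33 to rat pancreas and guinea pig cortex, and [125I]gastrin to guinea pig gastric glands. Values are the means of triplicate determinations.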

[2] = system: Mus musculus; assay: Effective dose for antagonism of CCK-8 inhibition of gastric emptying, 1 hr after oral administration; assay type: functional; conditions: Stomach
How it was run: (§2)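 Mice were dosed orally in 0.5% methylcellulose vehicle (N ≥ 10/dose), 1 h, 4 h or 5 h before CCK-8 (80 μg/kg, sc). CCK-8 was given 5 min before a charcoal meal, and gastric emptying was then scored. ED50 is the dose protecting 50% of mice, from regression over at least three dose levels.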

[3] = biological target: T1, Cholecystokinin receptor type A (Rattus norvegicus, UniProt P30551); assay: Displacement of [125I]CCK from Cholecystokinin receptor of rat pancreas; how it was run: as §1
T1 sequence (P30551 whole entry): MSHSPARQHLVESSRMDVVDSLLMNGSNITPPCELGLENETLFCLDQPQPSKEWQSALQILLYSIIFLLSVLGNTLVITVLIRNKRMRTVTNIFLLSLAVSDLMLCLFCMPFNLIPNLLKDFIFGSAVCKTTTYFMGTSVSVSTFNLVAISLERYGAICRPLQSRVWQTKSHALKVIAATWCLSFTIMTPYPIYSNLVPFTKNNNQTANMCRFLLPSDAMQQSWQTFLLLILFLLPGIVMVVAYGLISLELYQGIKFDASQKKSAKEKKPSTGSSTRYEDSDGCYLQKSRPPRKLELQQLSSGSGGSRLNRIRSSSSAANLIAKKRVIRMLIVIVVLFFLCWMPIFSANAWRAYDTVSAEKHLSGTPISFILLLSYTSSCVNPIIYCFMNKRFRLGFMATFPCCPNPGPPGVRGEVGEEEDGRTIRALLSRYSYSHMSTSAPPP

[4] = system: Mus musculus; assay: Effective dose for antagonism of CCK-8 inhibition of gastric emptying, 5 hr after oral administration; assay type: functional; conditions: Stomach; how it was run: as §2
[5] = Displacement of [125I]gastrin from guinea pig gastric glands
[6] = system: Mus musculus; assay: Effective dose for antagonism of CCK-8 inhibition of gastric emptying, 4 hr after oral administration; assay type: functional; conditions: Stomach; how it was run: as §2

| Compound | IC50 [1] [µM] | ED50 [2] [mg/kg] | other results |
| --- | --- | --- | --- |
| Cc1nnc2n1-c1ccccc1C(c1ccccc1)=NC2NC(=O)Nc1ccc(Cl)cc1 (stereo not drawn) | 0.12 |  |  |
| O=C(NC1N=C(c2ccccc2F)c2ccccc2-n2cnnc21)c1ccc(Cl)cc1 (stereo not drawn) | 9.3 | 0.12 |  |
| Fc1ccccc1C1=N[C@H](Cc2c[nH]c3ccccc23)c2nncn2-c2ccccc21 | ~100 |  |  |
| CN(C)Cc1nnc2n1-c1ccccc1C(c1ccccc1F)=N[C@@H]2Cc1c[nH]c2ccccc12 | ~100 |  |  |
| O=C(NC1N=C(c2ccccc2F)c2ccccc2-n2cnnc21)OCc1ccccc1 (stereo not drawn) | 8 |  |  |
| Fc1ccccc1C1=N[C@H](Cc2c[nH]c3ccccc23)c2nnc(-c3ccccc3)n2-c2ccccc21 | ~100 |  |  |
| O=C(NC1N=C(c2ccccc2)c2ccccc2-n2cnnc21)OCc1ccccc1 (stereo not drawn) | 7.7 |  | IC50 [3]: 0.1 µM |
| O=C(NC1N=C(c2ccccc2F)c2ccccc2-n2cnnc21)c1cc2ccccc2[nH]1 (stereo not drawn) | 0.053 | 0.02 | ED50 [4]: 0.12 mg/kg |
| Fc1ccccc1C1=N[C@H](Cc2c[nH]c3ccccc23)c2nnc(C(Cl)(Cl)Cl)n2-c2ccccc21 | > 100 |  |  |
| Cc1nnc2n1-c1ccccc1C(c1ccccc1F)=N[C@@H]2Cc1c[nH]c2ccccc12 | 39 | 76 | ED50 [4]: 200 mg/kg; IC50 [5]: 12 µM |
| O=C(Nc1ccc(Cl)cc1)NC1N=C(c2ccccc2)c2ccccc2-n2cnnc21 (stereo not drawn) | 0.48 |  |  |
| Cc1nnc2n1-c1ccccc1C(c1ccccc1F)=NC2NC(=O)c1cc2ccccc2[nH]1 (stereo not drawn) | 0.008 | 0.05 | IC50 [3]: 0.0002 µM; ED50 [6]: 0.13 mg/kg |
| Cc1nnc2n1-c1ccc(Cl)cc1C(c1ccccc1)=NC2 [ALPRAZOLAM] | > 100 |  | IC50 [3]: 64 µM |
| CN1C(=O)[C@@H](NC(=O)c2cc3ccccc3[nH]2)N=C(c2ccccc2)c2ccccc21 [DEVAZEPIDE] |  | 0.04 | ED50 [4]: 0.06 mg/kg |
| Cc1nnc2n1-c1ccc(Cl)cc1C(c1ccccc1Cl)=NC2 [TRIAZOLAM] | > 100 |  | IC50 [3]: 39 µM |
